Calls of active or inactive are those of the source. No cut-off for these calls is given here.
How the values were obtained:
[1] = biological target: Human immunodeficiency virus type 1 reverse transcriptase (Human immunodeficiency virus 1) (UniProt Q72547); assay: Inhibition of HIV1 reverse transcriptase at 50 uM by ELISA
Outline: (§1)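 Single-concentration screens run with commercial kits per the manufacturers' protocols. RT was measured by ELISA kit, with nevirapine 1 mM as positive control. HIV-1 protease was measured by a protease assay kit, with saquinavir 1 mM as positive control.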

[2] = tested on: Human immunodeficiency virus 1; assay: Antiviral activity against HIV1 in human TZM-bl cells assessed as viral infectivity by luciferase assay; type: functional, organism-based; details: Human immunodeficiency virus 1, TZM-bl
Outline: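 TZM-bl cells seeded at 4.0 × 10⁴/well and held overnight. CXCR4-tropic HIV-1 NL4.3 (MOI 0.05) was pre-incubated with compound or solvent for 1 h at 37 °C, then added in duplicate for 4 h and washed off. Cells got fresh medium with compound for 48 h, then lysis and luciferase chemiluminescence. AZT served as positive control. IC50 is the concentration giving 50% inhibition of infection versus infected untreated cells.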

[3] = Therapeutic index, ratio of CC50 for human TZM-bl cells to IC50 for HIV1; type: cell-based; details: read-out: Ratio CC50/IC50
Outline: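 Ratio of CC50 from the 48 h MTT assay in TZM-bl cells to IC50 from the NL4.3 luciferase infectivity assay in TZM-bl cells.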

[4] = (§2) Inhibition of HIV1 gp120 expressed in human HL2/3 cells assessed as compound-treated HL2/3 cell fusion to human TZM-bl cells after 48 hrs by luciferase assay; type: cell-based, Human immunodeficiency virus 1
Outline: (§3)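 Either HL2/3 cells (HeLa-derived, expressing HIV-1 HxB2 Env plus Tat, Gag, Rev and Nef; G418-maintained) or TZM-bl cells were pre-treated with compound, then washed. Treated cells were co-cultured with the untreated partner line at 1:1 (1.0 × 10⁵ cells/well) for 48 h at 37 °C, 5% CO₂. Luciferase activity was measured and inhibition scored relative to no-compound co-cultures, with Bicyclam as reference. IC50 is the concentration giving 50% inhibition of luciferase expression.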

TZM-bl = assay: as §2; type: cell-based; details: Human immunodeficiency virus 1; outline: as §3
[5] = Inhibition of HIV1 gp120 expressed in human HL2/3 cells assessed as Hl2/3 cell fusion to compound-treated human TZM-bl cells after 48 hrs by luciferase assay; type: cell-based, Human immunodeficiency virus 1; outline: as §3
[6] = tested on: Human immunodeficiency virus 1; assay: Antiviral activity against HIV1 assessed as inhibition of syncytia formation; type: functional, organism-based
[7] = biological target: Protease (Human immunodeficiency virus 1) (UniProt Q9YQ12); assay: Inhibition of HIV1 protease at 50 uM by ELISA; outline: as §1
[8] = Cytotoxicity against human TZM-bl cells after 48 hrs by MTT assay; type: cell-based
Outline: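 TZM-bl cells seeded at 6.0 × 10³/well and incubated 24 h at 37 °C, 5% CO₂. They were then exposed to four compound concentrations (4, 20, 100, 500) or solvent for 48 h. MTT was added for 4 h at 37 °C, followed by overnight solubilization in SDS/DMF/PBS. Absorbance read at 570 nm with a 690 nm reference. Viability was scored relative to untreated cells, and CC50 came from nonlinear curve fitting.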

[9] = Human immunodeficiency virus 1, TZM-bl, 48 h, read-out: IC50

Chain of Protease (Human immunodeficiency virus 1) (Q9YQ12 as listed by the source): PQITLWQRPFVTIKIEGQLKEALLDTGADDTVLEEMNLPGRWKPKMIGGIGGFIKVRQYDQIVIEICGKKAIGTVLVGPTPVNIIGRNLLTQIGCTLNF

inhibition [1]	IC50 ([2]; read-out: IC50) [nM]	IC50 ([2]; read-out: pIC50 (converted)) [nM]	IC50 [4, 9] [nM]	IC50 ([5]; tzm-bl)	inhibition [7]	IC50 ([4]; tzm-bl)	IC50 [5, 9] [nM]	SMILES	selectivity ratio [3]	inhibition (TZM-bl)	inhibition [6]	CC50 at 48 h [8] [µM]
inactive	510	513	1600	Not Active	inactive	–	–	C=C1CC[C@@H]2[C@]3(C)COC(c4cccc([N+](=O)[O-])c4)O[C@@H]3CC[C@@]2(C)[C@@H]1C/C=C1/C(=O)OC[C@H]1O (some centres not stated)	1460	Dose-dependent effect	Active	745
inactive	590	589	1700	Not Active	inactive	–	–	C=C1CC[C@@H]2[C@](C)(CO)[C@H](O)CC[C@@]2(C)[C@@H]1C/C=C1/C(=O)OC[C@H]1O [ANDROGRAPHOLIDE]	2880	Dose-dependent effect	Active	1700
–	6090	6030	–	–	–	–	–	C=C1CC[C@@H]2[C@]3(C)COC(c4ccc(O)c(OC)c4)O[C@@H]3CC[C@@]2(C)[C@@H]1C/C=C1/C(=O)OC[C@H]1O (some centres not stated)	10	–	–	59
–	2100	2090	–	–	–	–	–	C=C1CC[C@@H]2[C@]3(C)COC(c4ccc(O)cc4)O[C@@H]3CC[C@@]2(C)[C@@H]1C/C=C1/C(=O)OC[C@H]1O (some centres not stated)	24	–	–	50
–	2750	2750	–	–	–	–	–	C=C1CC[C@@H]2[C@]3(C)COC(c4ccc5c(c4)OCO5)O[C@@H]3CC[C@@]2(C)[C@@H]1C/C=C1/C(=O)OC[C@H]1O (some centres not stated)	599	–	–	1650
inactive	830	832	1100	Not Active	inactive	–	–	C=C1CC[C@@H]2[C@](C)(CO)[C@H](O)CC[C@@]2(C)[C@@H]1C/C=C1/C(=O)OC[C@H]1OC(=O)c1ccc(Cl)nc1Cl	12500	Dose-dependent effect	Active	10400
–	9940	10000	–	–	–	–	–	C=C1CC[C@@H]2[C@]3(C)COC(c4ccc(Cl)cc4)O[C@@H]3CC[C@@]2(C)[C@@H]1C/C=C1/C(=O)OC[C@H]1O (some centres not stated)	44	–	–	440
–	2080	2090	–	–	–	–	–	C=C1CC[C@@H]2[C@](C)(COC(=O)NS(=O)(=O)c3ccc(C)cc3)[C@H](O)CC[C@@]2(C)[C@@H]1C/C=C1/C(=O)OC[C@H]1O	978	–	–	2040
–	1090	1100	–	–	–	–	–	C=C1CC[C@@H]2[C@]3(C)COC(c4ccc(O)cc4O)O[C@@H]3CC[C@@]2(C)[C@@H]1C/C=C1/C(=O)OC[C@H]1O (some centres not stated)	164	–	–	179
–	84200	85100	–	–	–	–	–	C=C1CC[C@@H]2[C@](C)(CO)[C@H](O)CC[C@@]2(C)[C@@H]1C/C=C1/C(=O)OC[C@H]1OC(=O)c1ccccc1O	12	–	–	1080
–	–	–	–	–	–	Not Active	1600	Br.c1cc(CN2CCCNCCNCCCNCC2)ccc1CN1CCCNCCNCCCNCC1	–	–	–	–

SMILES	inhibition [1]	IC50 ([2]; read-out: IC50) [nM]	IC50 ([2]; read-out: pIC50 (converted)) [nM]	IC50 [4, 9] [nM]	IC50 ([5]; tzm-bl)	inhibition [7]	IC50 ([4]; tzm-bl)	IC50 [5, 9] [nM]	selectivity ratio [3]	inhibition (TZM-bl)	inhibition [6]	CC50 at 48 h [8] [µM]
C=C(C)[C@@H]1CC[C@]2(C(=O)NCCCCCCCC(=O)N[C@@H](CC(C)C)[C@H](O)CC(=O)O)CC[C@]3(C)[C@H](CC[C@@H]4[C@@]5(C)CC[C@H](O)C(C)(C)[C@@H]5CC[C@]43C)[C@@H]12	–	100	100	–	–	–	–	–	–	–	–	–

— ChEMBL document CHEMBL2086289, “Anti-HIV activity of semisynthetic derivatives of andrographolide and computational study of HIV-1 gp120 protein binding” (Eur J Med Chem, 2012)
